Experimental data: article PMC10448495 (ACS Omega, 2023)

Key:
Format in all cases: in vivo
mice = test: Carrageenan-induced paw edema model; conditions: dose 10 mg/kg
Procedure, shortened: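 Thirty BALB-c mice randomised into five groups of six. Paw volume by digital plethysmometer at 0, 1, 2, 3, 4 and 5 h; percent inhibition from paw-volume increase, control versus treated. ANOVA/Dunnett's.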

mice (BALB-c) [1] = test: Acetic acid-induced writhing assay; conditions: 10 mg/kg i.p.
Procedure, shortened: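 BALB-c mice of either sex (18–22 g), fasted 2 h, six per group. Writhes counted starting 5 min after acid; percent analgesic effect derived. Mean ± S.E.M., ANOVA with Dunnett's test versus negative control.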

mice (BALB-c) [2] = test: Hot plate assay; conditions: dose 10 mg/kg

| SMILES | paw volume (mice; 1 h) | paw volume (mice; 2 h) | paw volume (mice; 3 h) | paw volume (mice; 4 h) | paw volume (mice; 5 h) | no. of writhing (20 min) (mice (BALB-c) [1]) | latency of nociceptive response (mice (BALB-c) [2]; 0 min) | latency of nociceptive response (mice (BALB-c) [2]; 30 min) | latency of nociceptive response (mice (BALB-c) [2]; 60 min) | latency of nociceptive response (mice (BALB-c) [2]; 90 min) | latency of nociceptive response (mice (BALB-c) [2]; 120 min) |
| --- | --- | --- | --- | --- | --- | --- | --- | --- | --- | --- | --- |
| O=C(O)Cc1ccccc1Nc1c(Cl)cccc1Cl [diclofenac–Na, diclofenac sodium] | 2.283 ± 0.201 | 2.142 ± 0.105 | 2.004 ± 0.224 | 2.010 ± 0.185 | 2.019 ± 0.022 |  |  |  |  |  |  |
| COc1ccc2c(c1)c(CC(=O)O)c(C)n2C(=O)c1ccc(Cl)cc1 [indomethacin] | 2.462 ± 0.032 | 2.207 ± 0.218 | 2.100 ± 0.122 | 2.128 ± 0.370 | 2.184 ± 0.632 | 17.04 ± 1.22 |  |  |  |  |  |
| COc1cccc(C2(O)CCCCC2CN(C)C)c1 (stereo not shown) [tramal, tramadol] |  |  |  |  |  |  | 10.32 ± 0.57 s | 26.22 ± 1.07 s | 25.45 ± 2.52 s | 20.37 ± 0.88 s | 20.07 ± 1.66 s |
